The RNAGym collection of RNA variant scans (doi:10.1038/nmeth.2970)

B1: NELF-E aptamer (parent)
chain: CCCAACGACUGCCGAGCGAGAUUACGCUUGAGCGCCCCACUGAGGAUGCCCACGGGCGAUUGGGGCACGG

Variants of: B1
Experiment: HiTS-RAP
Conditions: with NELF-E (Drosophila)
In short: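 Kd came from weighted Hill fits to the first binding curve, with intensities normalised to sequencing intensity and averaged per sequence, keeping only fits whose variance was below 1,000,000. That curve was imaged on an Illumina GAIIx flowcell, where sequenced aptamer DNA templates with a T7 promoter and ter site had been transcribed in situ by T7 RNA polymerase and halted by GST-Tus (30 minutes, 37°C). Before each image, clusters equilibrated for 30 minutes at room temperature with NELF-E-mOrange at 0.064 to 1000 nM in HEPES binding buffer.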

In order of rising Kd:
1. CCCAACGACUGCCGAGCGGGAUUACGCUAGAGCGCCCCACUGAGGAUGCCCACGGGCGAUUGGGGCACGG [A19G U29A]  3.96 nM
2. CCCAACGACUGCCGAGCGGGACUACGCUUGAGCGCCCCACUGAGGAUGCCCACGGGCGAUUGGGGCACGG [A19G U22C]  4.25 nM
3. CCCAACGACUGCCGAGCGUGAUUACGCUUGAGCGCCCCACGGAGGAUGCCCACGGGCGAUUGGGGCACGG [A19U U41G]  4.74 nM
4. CCCAACGACUGCCGAGCGAAAUUACGCUGGAGCGCCCCACUGAGGAUGCCCACGGGCGAUUGGGGCACGG [G20A U29G]  4.98 nM
5. CCCAACGACUGCCGAGCGUGAUUACGCUUGAGCGCCCCACUGAGGAUGCCCACGGGCGAUUGGGGCACGG [A19U]  5.02 nM
6. CCCAACGACUGCCGAGCGAUGUUACGCUUGAGCGCCCCACUGAGGAUGCCCACGGGCGAUUGGGGCACGG [G20U A21G]  5.12 nM
7. CCCAACGACUGCCGAGCGAAAUUACGCUUGAGCGCCCCACGGAGGAUGCCCACGGGCGAUUGGGGCACGG [G20A U41G]  5.24 nM
8. CCCAACGACUGCCGAGCGAAAUUACGCUUGAGCGCCCCACUGAGGAUGCCCACGGGCGAUUGGGGCACGG [G20A]  5.25 nM
9. CCCAACGACUGCCGAGCGAAAGUACGCUUGAGCGCCCCACUGAGGAUGCCCACGGGCGAUUGGGGCACGG [G20A U22G]  5.27 nM
10. CCCAACGACUGCCGAGCGUGAUUGCGCUUGAGCGCCCCACUGAGGAUGCCCACGGGCGAUUGGGGCACGG [A19U A24G]  5.61 nM
11. CCCAACGACUGCCGAGCGGGAGUACGCUUGAGCGCCCCACUGAGGAUGCCCACGGGCGAUUGGGGCACGG [A19G U22G]  5.7 nM
12. CCCAACGACUGCCGAGCGUGAUUACGCUGGAGCGCCCCACUGAGGAUGCCCACGGGCGAUUGGGGCACGG [A19U U29G]  5.71 nM
13. CCCAACGACUGCCGAGCGACAUUACGCUUGAGCGCCCCACUGAGGAUGCCCACGGGCGAUUGGGGCACGG [G20C]  5.82 nM
14. CCCAACGACUGCCGAGCGGGAUUACGCUGGAGCGCCCCACUGAGGAUGCCCACGGGCGAUUGGGGCACGG [A19G U29G]  5.87 nM
15. CCCAACGACUGCCGAGCGAAAUGACGCUUGAGCGCCCCACUGAGGAUGCCCACGGGCGAUUGGGGCACGG [G20A U23G]  5.94 nM
16. CCCAACGACUGCCGAGCGUGAGUACGCUUGAGCGCCCCACUGAGGAUGCCCACGGGCGAUUGGGGCACGG [A19U U22G]  6 nM
17. CCCAACGACUGCCGAGCGAUAUUACGCUUGAGCGCCCCACUGAGGAUGCCCACGGGCGAUUGGGGCACGG [G20U]  6.04 nM
18. CCCAACGACUGCCGAGCGGGAUGACGCUUGAGCGCCCCACUGAGGAUGCCCACGGGCGAUUGGGGCACGG [A19G U23G]  6.11 nM
19. CCCAACGACUGCCGAGCGGGAUUACGCUCGAGCGCCCCACUGAGGAUGCCCACGGGCGAUUGGGGCACGG [A19G U29C]  6.11 nM
20. CCCAACGACUGCCGAGCGGGAUUACGCUUGAGCGCCCCACUGAGGAUGCCCACGGGCGAUUGGGACACGG [A19G G65A]  6.12 nM
21. CCCAACGACUGCCGAGCGGGAUUACGCUUGAGCGCCCCACGGAGGAUGCCCACGGGCGAUUGGGGCACGG [A19G U41G]  6.27 nM
22. CCCAACGACUGCCGAGCGAAAUUGCGCUUGAGCGCCCCACUGAGGAUGCCCACGGGCGAUUGGGGCACGG [G20A A24G]  6.46 nM
23. CCCAACGACUGCCGAGCGGGAUUACGCUUGAGCGCCCCACUGAGGAUGCCCACGGGCGAUUGGAGCACGG [A19G G64A]  6.54 nM
24. CCCAACGACUGCCGAGCGUGAUGACGCUUGAGCGCCCCACUGAGGAUGCCCACGGGCGAUUGGGGCACGG [A19U U23G]  6.66 nM
25. CCCAACGACUGCCGAGCGUGUUUACGCUUGAGCGCCCCACUGAGGAUGCCCACGGGCGAUUGGGGCACGG [A19U A21U]  6.8 nM
26. CCCAACGACUGCCGAGCGAUAUUGCGCUUGAGCGCCCCACUGAGGAUGCCCACGGGCGAUUGGGGCACGG [G20U A24G]  6.87 nM
27. CCCAACGACUGCCGAGCGAAGUUACGCUUGAGCGCCCCACUGAGGAUGCCCACGGGCGAUUGGGGCACGG [G20A A21G]  7.05 nM
28. CCCAACGACUGCCGAGCGGGAUUACGCUUGAGCGCCCCACUGAGGAGGCCCACGGGCGAUUGGGGCACGG [A19G U47G]  7.16 nM
29. CCCAACGACUGCCGAGCGGGAUUACGCUUGAGCGCCCCACUGAGGAUGCCCACGGGCGAUUGGGUCACGG [A19G G65U]  7.38 nM
30. CCCAACGACUGCCGAGCGAUAUUACGCUUGAGCGCCCCACUGAGGAUGCCCACGGGUGAUUGGGGCACGG [G20U C57U]  7.84 nM
31. CCCAACGACUGCCGAGCGAUAUUACGCUUGGGCGCCCCACUGAGGAUGCCCACGGGCGAUUGGGGCACGG [G20U A31G]  8.41 nM
32. CCCAACGACUGCCGAGCGGGAUUACGCCUGAGCGCCCCACUGAGGAUGCCCACGGGCGAUUGGGGCACGG [A19G U28C]  9.82 nM
33. CCCAACGACUGCCGAGCGAUAUUACGCUUGAGCGCCCCGCUGAGGAUGCCCACGGGCGAUUGGGGCACGG [G20U A39G]  10.9 nM
34. CCCAACGACUGCCGAGCGGGAUUACGCUUGAGCGCCCCACUGAGGAUGCCCACGGGCGAUUGUGGCACGG [A19G G63U]  14.8 nM
35. CCCAACGACUGCCGAGCGAUAUUACGCUUGAGCGCCCCACUGAGGAUGCCCACGGGCGGUUGGGGCACGG [G20U A59G]  19.9 nM
36. CCCAACGACUGCCGAGCGUGAUUACGCUUGAGCGCCCCACUGAGGAUGCCCUCGGGCGAUUGGGGCACGG [A19U A52U]  22.1 nM
37. CCCAACGACUGCCGAGCGGGAUUACGCUUGAGCGCCCCACUGAGGAUGCCCACGGGCGAUAGGGGCACGG [A19G U61A]  24.3 nM
38. CCCAACGACUGCCGAGCGAUAUUACGCUUGAGCGCCCCACUGAGGGUGCCCACGGGCGAUUGGGGCACGG [G20U A46G]  47.1 nM
39. CCCAACGACUGCCGAGCGGGAUUACGCUUGAGCGCCCCACCGAGGAUGCCCACGGGCGAUUGGGGCACGG [A19G U41C]  92.4 nM
